≈ marks a conversion by molar mass, not a printed value. Calls of active or inactive are those of the source. No cut-off for these calls is given here.
Columns and labels:
Trichomonas vaginalis [1] = assay: Potency index, ratio of metronidazole MIC to compound MIC for metronidazole resistant Trichomonas vaginalis ATCC 50143; assay type: functional
Trichomonas vaginalis [2] = assay: Potency index, ratio of metronidazole MIC to compound MIC for metronidazole sensitive Trichomonas vaginalis ATCC 33592; assay type: functional
[3] = Selectivity index, ratio of IC50 for human HeLa cells to MIC for metronidazole resistant Trichomonas vaginalis ATCC 50143; assay type: toxicity, cell-based; conditions: read-out: Selectivity Index
How it was run: (§1)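 SI is HeLa IC50 divided by parasite MIC. HeLa cells seeded at 2 × 10⁴/well in triplicate in DMEM with 10% FCS, 24 h at 37 °C in 5% CO2. Medium then replaced with compound dilutions (0.05% DMSO controls) for 24 h. Viability by MTT read at OD540; IC50 is the concentration killing 50% of cells. MIC from 48 h trypan blue parasite killing in TYM.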

Trichomonas vaginalis [4] = assay: Antiparasitic activity against metronidazole sensitive Trichomonas vaginalis ATCC 33592 after 48 hrs by trypan blue exclusion assay; assay type: functional; conditions: ATCC 33592, 48 h
[5] = Cytotoxicity against human HeLa cells after 24 hrs by MTT assay; assay type: toxicity, cell-based
How it was run: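 HeLa cells seeded at 2 × 10⁴ per well in DMEM with 10% FCS, in triplicate, and held 24 h at 37 °C in 5% CO₂. Exposed to compound dilutions for 24 h; controls received 0.05% DMSO. MTT in PBS pH 7.4 added, formazan dissolved in DMSO, OD540 read. IC50 taken as the concentration killing 50% of cells.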

[6] = Selectivity index, ratio of IC50 for human HeLa cells to MIC for metronidazole sensitive Trichomonas vaginalis ATCC 33592; assay type: toxicity, cell-based; conditions: read-out: Selectivity Index; how it was run: as §1
Trichomonas vaginalis [7] = assay: Antiparasitic activity against metronidazole resistant Trichomonas vaginalis ATCC 50143 after 48 hrs by trypan blue exclusion assay; assay type: functional; conditions: ATCC 50143, 48 h
How it was run: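 T. vaginalis trophozoites ([…]), log phase, grown in TYM with 10% FCS, vitamin mix and penicillin/streptomycin at 37 °C. Test agents from DMSO stocks serially diluted in TYM; DMSO/TYM vehicle controls. Anaerobic incubation at 37 °C with microscopic viability checks from 3 to 48 h by trypan blue exclusion. MIC is the lowest concentration killing all cells by 48 h. Repeated three times.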

Trichomonas vaginalis [8] = assay: Antiparasitic activity against Trichomonas vaginalis in po dosed mouse assessed as size of abscess at 100 mg/kg, po administered daily for 7 days measured 7 days post last dose (reference value: 113 mm'2); assay type: functional
How it was run: (§2)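 Six-week-old mice inoculated subcutaneously in the left hind flank with 50 µL of 2 × 10⁶ saline-washed trophozoites/mL grown in TYM. Abscess confirmed by palpation at day 7 and by fine-needle biopsy. Oral dosing in gum acacia at 50 or 100 mg/kg daily; controls received vehicle. Abscess size measured longitudinally each day and area calculated; n = 3 per group.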

[9] = Clearance in Sprague Dawley rat at 50 mg/kg, po; assay type: ADME, organism-based; conditions: in vivo
How it was run: (§3)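 Overnight-fasted (12–16 h) rats, n = 4 per time point, given a single oral dose of 50 mg/kg as a 12.5 mg/mL suspension in 1% w/v gum acacia and water. Blood sampled at set times up to 24 h; serum stored at −80 °C. Analysis by LC-MS/MS in positive-ion MRM mode with phenacetin as internal standard; parameters derived by non-compartmental analysis. Values are means of four rats.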

Trichomonas vaginalis [10] = assay: Antiparasitic activity against Trichomonas vaginalis assessed as decrease in parasite free thiol levels at MIC after 24 hrs by fluorometric thiol detector-based fluorescence microscopic method; assay type: functional
How it was run: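 Cells pelleted (700 × g, 10 min, 4 °C), washed 2–3 times in PBS, then stained 5 min in the dark with fluorometric thiol detector (pre-diluted 100×). Imaged by epifluorescence microscopy, UV-1A filter, with equal exposure times for all samples.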

[11] = Tmax in Sprague Dawley rat at 50 mg/kg, po; assay type: ADME, organism-based; conditions: in vivo; how it was run: as §3
[12] = Half life in Sprague Dawley rat at 50 mg/kg, po; assay type: ADME, organism-based; conditions: in vivo; how it was run: as §3
Trichomonas vaginalis [13] = assay: Antiparasitic activity against Trichomonas vaginalis in po dosed mouse assessed as size of abscess at 50 mg/kg, po administered daily for 5 days measured 5 days post last dose (reference value: 120 mm'2); assay type: functional; how it was run: as §2
[14] = Volume of distribution at steady state in Sprague Dawley rat at 50 mg/kg, po; assay type: ADME, organism-based; conditions: in vivo; how it was run: as §3
Trichomonas vaginalis [15] = assay: Antiparasitic activity against Trichomonas vaginalis in po dosed mouse assessed as size of abscess at 100 mg/kg, po administered daily for 5 days measured 5 days post last dose (reference value: 120 mm'2); assay type: functional; how it was run: as §2
[16] = AUClast in Sprague Dawley rat at 50 mg/kg, po; assay type: ADME, organism-based; design: dose 50 mg/kg, route oral, time 0 - last; conditions: in vivo; how it was run: as §3
[17] = Cmax in Sprague Dawley rat at 50 mg/kg, po; assay type: ADME, organism-based; design: dose 50 mg/kg, route oral; conditions: in vivo; how it was run: as §3
Trichomonas vaginalis [18] = assay: Antiparasitic activity against Trichomonas vaginalis in po dosed mouse assessed as size of abscess at 50 mg/kg, po administered daily for 7 days measured 7 days post last dose (reference value: 113 mm'2); assay type: functional; how it was run: as §2

Structure (SMILES) | Ratio (Trichomonas vaginalis [1]) | Ratio (Trichomonas vaginalis [2]) | selectivity ratio [3] | MIC (Trichomonas vaginalis [4]) [µM] | IC50 at 24 h [5] [mM] | selectivity ratio [6] | MIC (Trichomonas vaginalis [7]) [µM] | Activity (Trichomonas vaginalis [8]) [mm2] | CL [9] [mL/min/kg] | Activity (Trichomonas vaginalis [10]) | Tmax [11] [h] | half-life [12] [h] | Activity (Trichomonas vaginalis [13]) | Vdss [14] [L/kg] | Activity (Trichomonas vaginalis [15]) | AUClast [16] [ng·h/mL] | Cmax [17] [ng/mL] | Activity (Trichomonas vaginalis [18]) [mm2]
Cc1ncc([N+](=O)[O-])n1CC(O)CSC(=S)N1CCN(C(=O)OC(C)(C)C)CC1 (racemic) | <=12.7 | <=2.4 | 9 | 17.6 (≈ 7.82 µg/mL) | 0.689 | 39 | 70.2 (≈ 31.3 µg/mL) | – | – | – | – | – | – | – | – | – | – | –
Cc1ncc([N+](=O)[O-])n1CC(O)CSC(=S)N1CCC(Cc2ccccc2)CC1 (racemic) | 2.5 - 12.6 | <=2.4 | 45 | 14.4 (≈ 6.26 µg/mL) | 1.32 | 91 | 28.8 (≈ 12.5 µg/mL) | – | – | – | – | – | – | – | – | – | – | –
CCCCN1CCN(C(=S)SCC(O)Cn2c([N+](=O)[O-])cnc2C)CC1 (racemic) | <=12.7 | <=2.4 | 61 | 15.6 (≈ 6.26 µg/mL) | 1.91 | 122 | 31.2 (≈ 12.5 µg/mL) | – | – | – | – | – | – | – | – | – | – | –
Cc1ncc([N+](=O)[O-])n1CC(O)CSC(=S)N1CCN(c2ccccc2)CC1 (racemic) | <=12.7 | 2.4 | > 135 | 8.55 (≈ 3.6 µg/mL) | > 5 | > 584 | 37.1 (≈ 15.6 µg/mL) | 0.785 | 272 | Active | 4 | 5 | 1 - 5 mm2 | 80.6 | 1 - 5 mm2 | 149.1 | 35.2 | 1.55
CCN1CCN(CC(O)Cn2c([N+](=O)[O-])cnc2C)CC1 (racemic) | <=12.7 | <=2.4 | 47 | 12.1 (≈ 3.6 µg/mL) | 4.94 | 407 | 105 (≈ 31.3 µg/mL) | – | – | – | – | – | – | – | – | – | – | –
Cc1ncc([N+](=O)[O-])n1CC(O)CN1CCN(c2ccccn2)CC1 (racemic) | <=12.7 | <=2.4 | 25 | 18.1 (≈ 6.26 µg/mL) | 1.83 | 101 | 72.2 (≈ 25 µg/mL) | – | – | – | – | – | – | – | – | – | – | –
Cc1ncc([N+](=O)[O-])n1CC(O)Cn1cnc([N+](=O)[O-])c1 (racemic) | <=12.7 | – | > 47 | 26.4 (≈ 7.81 µg/mL) | > 5 | > 192 | 106 (≈ 31.3 µg/mL) | – | – | – | – | – | – | – | – | – | – | –
Cc1ncc([N+](=O)[O-])n1CC(O)Cn1nnc2ccccc21 (racemic) | <=12.7 | – | 103 | 25.9 (≈ 7.82 µg/mL) | 4.24 | 169 | 41.4 (≈ 12.5 µg/mL) | – | – | – | – | – | – | – | – | – | – | –
Cc1nc([N+](=O)[O-])cn1CC(O)Cn1c([N+](=O)[O-])cnc1C (racemic) | <=12.7 | – | 43 | 50.4 (≈ 15.6 µg/mL) | 4.35 | 86 | 101 (≈ 31.3 µg/mL) | – | – | – | – | – | – | – | – | – | – | –
Cc1ncc([N+](=O)[O-])n1CC(O)Cn1nccn1 (racemic) | <=12.7 | – | > 102 | 31 (≈ 7.82 µg/mL) | > 5 | > 161 | 49.6 (≈ 12.5 µg/mL) | – | – | – | – | – | – | – | – | – | – | –
Cc1ncc([N+](=O)[O-])n1CC(O)Cn1cncn1 (racemic) | <=12.7 | – | 50 | 31 (≈ 7.82 µg/mL) | 4.97 | 160 | 99.2 (≈ 25 µg/mL) | – | – | – | – | – | – | – | – | – | – | –
Cc1nc([N+](=O)[O-])cn1CC(O)CSC(=S)N1CCN(c2ccccc2)CC1 (racemic) | <=12.7 | – | > 16 | 22.7 (≈ 9.56 µg/mL) | > 5 | > 227 | 297 (≈ 125 µg/mL) | – | – | – | – | – | – | – | – | – | – | –
Cc1ncc([N+](=O)[O-])n1CC(O)CSC(=S)N1CCCC(C)C1 (racemic) | 2.5 - 12.6 | <=2.4 | 8 | 17.4 (≈ 6.26 µg/mL) | 0.609 | 35 | 69.8 (≈ 25 µg/mL) | – | – | – | – | – | – | – | – | – | – | –
Cc1ncc([N+](=O)[O-])n1CC(O)CSC(=S)N1CCN(c2ccccc2F)CC1 (racemic) | <=12.7 | <=2.4 | 56 | 14.2 (≈ 6.25 µg/mL) | 3.24 | 227 | 56.9 (≈ 25 µg/mL) | – | – | – | – | – | – | – | – | – | – | –
Cc1ncc([N+](=O)[O-])n1CC(O)CN1CCN(c2cccc(Cl)c2Cl)CC1 (racemic) | <=12.7 | <=2.4 | > 33 | 18.9 (≈ 7.81 µg/mL) | > 5 | > 265 | 151 (≈ 62.5 µg/mL) | – | – | – | – | – | – | – | – | – | – | –
Cc1ncc([N+](=O)[O-])n1CC(O)CSC(=S)N1CCC(C)CC1 (racemic) | 2.5 - 12.6 | <=2.4 | 26 | 17.4 (≈ 6.26 µg/mL) | 1.82 | 104 | 69.8 (≈ 25 µg/mL) | – | – | – | – | – | – | – | – | – | – | –
CCOC(=O)N1CCN(C(=S)SCC(O)Cn2c([N+](=O)[O-])cnc2C)CC1 (racemic) | <=12.7 | <=2.4 | 26 | 15 (≈ 6.25 µg/mL) | 1.61 | 107 | 60 (≈ 25 µg/mL) | – | – | – | – | – | – | – | – | – | – | –
Cc1ncc([N+](=O)[O-])n1CC(O)CSC(=S)N1CCN(c2cccc(Cl)c2)CC1 (racemic) | <=12.7 | <=2.4 | 15 | 17.2 (≈ 7.82 µg/mL) | 1.08 | 62 | 68.7 (≈ 31.3 µg/mL) | – | – | – | – | – | – | – | – | – | – | –
Cc1ncc([N+](=O)[O-])n1CC(O)CSC(=S)N1CCN(c2cccc(Cl)c2Cl)CC1 (racemic) | <=12.7 | <=2.4 | 7 | 16 (≈ 7.83 µg/mL) | 1 | 62 | 128 (≈ 62.7 µg/mL) | – | – | – | – | – | – | – | – | – | – | –
Cc1ncc([N+](=O)[O-])n1CC(O)Cn1ccnn1 (racemic) | <=12.7 | <=2.4 | > 50 | 12.4 (≈ 3.12 µg/mL) | > 5 | > 416 | 99.2 (≈ 25 µg/mL) | – | – | – | – | – | – | – | – | – | – | –
Cc1ncc([N+](=O)[O-])n1CC(O)Cn1cnc2ccccc21 (racemic) | <=12.7 | – | 54 | 25.9 (≈ 7.82 µg/mL) | 4.53 | 181 | 83 (≈ 25 µg/mL) | – | – | – | – | – | – | – | – | – | – | –
Cc1ncc([N+](=O)[O-])n1CC(O)CN1CCOCC1 (racemic) [MORINIDAZOLE] | <=12.7 | – | > 54 | 46.3 (≈ 12.5 µg/mL) | > 5 | > 108 | 92.6 (≈ 25 µg/mL) | – | – | – | – | – | – | – | – | – | – | –
Cc1ncc([N+](=O)[O-])n1CCO [METRONIDAZOLE] | – | – | > 13 | 21.1 (≈ 3.6 µg/mL) | > 5 | > 238 | 365 (≈ 62.6 µg/mL) | – | – | – | – | – | 1 - 5 mm2 | – | – | – | – | 1.57

— ChEMBL document CHEMBL3875170, “2-Methyl-4/5-nitroimidazole derivatives potentiated against sexually transmitted Trichomonas: Design, synthesis, biology and 3D-QSAR study” (Eur J Med Chem, 2016)
